TRPC4 PAM – allosteric potentiators of mouse TRPC4 channel. Q9QUQ5. HEK293 TRPC4beta/mu-opioid, DAMGO EC20, Fluo-4 Ca2+ flux; stronger effect = higher value. B-score at 10 µM. 310,000 compounds, 0.42% hits. AID 2227;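 active = B-score of calcium response area above 5 SD of library B-scores, with initial fluorescence ratio within 5 SD of library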;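 note: B-score of integrated fluorescence ratio over time as area under calcium response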
TRPC4 agonist – opens the mouse TRPC4 cation channel. HEK293 TRPC4beta/mu-opioid, Fluo4 calcium fluorescence; stronger effect = higher value. AID 2237. 310,000 compounds, 0.49% hits. B-score at 10 µM;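 active = B-score above 5 SD of library B-scores, and initial fluorescence ratio not above library mean plus 5 SD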;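 note: positive B-score marks a calcium rise read as TRPC4 activation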
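Incubation: 45 min room-temperature Fluo4 loading, 110 s read / System: HEK293 cells stably co-expressing mouse TRPC4beta and mu-opioid receptor / Signal: Fluo4 fluorescence, kinetic / Control set: buffer (low) and maximal DAMGO (high) / Measure: integrated baseline-normalised fluorescence ratio, converted to per-well B score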
TRPC6 inh – mouse TRPC6 channel inhibition. HEK293-TRPC6, membrane potential dye, ACh-evoked depolarization; stronger effect = lower value. B-score at 10 µM. 310,000 compounds, 1.1% hits. AID 2553;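 active = B-score under library mean minus 3 SD, initial fluorescence not abnormally high, positive integrated signal ratio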;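 note: B-score derived from integrated fluorescence ratio over the kinetic read; more negative B-score means stronger inhibition of depolarization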
Target sequence (Q61143 whole entry, looked up): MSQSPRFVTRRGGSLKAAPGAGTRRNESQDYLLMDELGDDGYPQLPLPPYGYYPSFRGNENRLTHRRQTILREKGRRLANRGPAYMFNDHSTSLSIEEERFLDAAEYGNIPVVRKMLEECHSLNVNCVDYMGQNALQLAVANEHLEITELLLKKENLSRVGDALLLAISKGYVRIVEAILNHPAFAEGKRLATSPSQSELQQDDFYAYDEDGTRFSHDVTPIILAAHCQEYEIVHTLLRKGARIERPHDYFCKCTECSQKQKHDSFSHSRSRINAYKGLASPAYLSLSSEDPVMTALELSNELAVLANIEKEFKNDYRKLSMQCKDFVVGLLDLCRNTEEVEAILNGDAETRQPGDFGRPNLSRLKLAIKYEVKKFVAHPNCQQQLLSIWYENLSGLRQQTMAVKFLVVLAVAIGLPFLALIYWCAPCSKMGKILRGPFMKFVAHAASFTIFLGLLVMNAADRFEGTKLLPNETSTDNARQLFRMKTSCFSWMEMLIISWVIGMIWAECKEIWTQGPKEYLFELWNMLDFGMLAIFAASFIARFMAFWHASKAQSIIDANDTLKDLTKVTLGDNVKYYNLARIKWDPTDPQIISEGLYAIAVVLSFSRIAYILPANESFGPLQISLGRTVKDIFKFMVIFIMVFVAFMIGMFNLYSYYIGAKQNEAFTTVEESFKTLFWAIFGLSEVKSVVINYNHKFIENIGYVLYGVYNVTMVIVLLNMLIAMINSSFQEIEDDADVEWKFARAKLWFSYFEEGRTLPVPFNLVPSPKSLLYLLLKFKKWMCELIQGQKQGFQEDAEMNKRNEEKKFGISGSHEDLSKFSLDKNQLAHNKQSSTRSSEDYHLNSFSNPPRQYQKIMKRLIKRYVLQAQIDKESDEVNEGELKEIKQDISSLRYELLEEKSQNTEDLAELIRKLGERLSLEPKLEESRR
TRPC6 activator – activates the mouse TRPC6 cation channel; Q61143; HEK293-TRPC6 membrane potential dye fluorescence; stronger effect = higher value; B-score at 10 µM; 310,000 compounds, 0.13% hits; AID 2550;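 active = B-score of the integrated fluorescence ratio above library mean plus 3 SD, and starting fluorescence ratio within library mean plus 5 SD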;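 note: higher score means more depolarization so channel activation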
TRPC4 block – TRPC4 (mouse) channel inhibition; AID 2247; 300,000 compounds, 0.39% hits; Q9QUQ5; B-score at 10 µM; HEK293 TRPC4beta/mu-opioid, DAMGO-evoked Fluo4 calcium flux; stronger effect = lower value;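 active = B-score over 3 SD under the library average, no early fluorescence shift, positive overall ratio signal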
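Assay system: HEK293 cells with stable TRPC4beta plus mu-opioid receptor expression. Dosing: single dose. Measured by: Fluo4 Ca2+ flux fluorescence. Also added: DAMGO in two steps, submaximal then maximal. Read-out: B score from integrated Fluo4 fluorescence ratio.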
TRPC4 sel inh 2 – second check of whether TRPC6 inhibitors also affect mouse TRPC4; shares compounds with TRPC6 inh; HEK293 TRPC4/MOR, membrane potential dye fluorescence; channel activated by saturating DAMGO dose; inhibition, % at 10 µM; 920 compounds, 42% hits; AID 2776;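 active = compounds whose fluorescence signal differed from control wells by over 3 SD, either direction, in both duplicate plates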
TRPC4 spec – tests whether TRPC6 inhibitors also affect mouse TRPC4; 920 compounds, 61% hits; HEK293 TRPC4/mu-opioid, membrane potential fluorescence; AID 2777; activity change, negative = inhibition, % at 10 µM; shares compounds with TRPC6 inh;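 active = rise or fall in signal beyond 3 SD of buffer-only wells in both replicate plates, either sign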;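 note: integrated kinetic ratio of fluorescence range over baseline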
HEK293 MPD ctr 2-1 – second check of TRPC6 inhibitor effects in parental HEK293 cells. parental HEK293 membrane potential dye fluorescence; maximal acetylcholine challenge after compound addition. signal change vs control, % at 10 µM. 920 compounds, 31% hits. shares compounds with TRPC6 inh;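 active = membrane potential signal moving either way by over 3 SD of the maximum-effect control, in both duplicate plates, meaning non-specific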
HEK293 MPD ctr-1 – parental HEK293 nonspecific activity of TRPC6 inhibitors; shares compounds with TRPC6 inh; parental HEK293 membrane potential dye fluorescence; membrane potential signal change, % at 10 µM; 920 compounds, 60% hits;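 active = membrane potential signal shifting up or down by more than 3 SD of buffer-only wells, on both duplicate plates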
HEK293 MPD ctr-2 – checks TRPC6 modulator effects in parental HEK293 cells. shares compounds with TRPC6 inh. 2,400 compounds, 51% hits. AID 488924. membrane potential dye fluorescence. membrane potential signal change, % at 10 µM;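 active = membrane potential signal moves up or down beyond 5 SD from buffer-only wells, on both duplicate plates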
HEK293 MPD ctr 2-2 – second check of TRPC6 modulator effects in parental HEK293 cells | shares compounds with TRPC6 inh | membrane potential dye fluorescence; after compound, maximal acetylcholine stimulation | inhibition, % at 10 µM | 2,400 compounds, 14% hits | AID 488926;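 active = membrane potential signal drops by more than 5 SD from the mean control signal, in both duplicate plates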;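 note: plate controls were acetylcholine ECmax control wells for no effect and buffer only wells for full effect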
TRPC4 ctr mod – mouse TRPC4 off-target activity of TRPC6 modulators | shares compounds with TRPC6 inh | HEK293 TRPC4/mu-opioid, membrane potential fluorescence | percent change from control (negative = decrease, positive = increase), % at 10 µM | 2,400 compounds, 69% hits;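 active = membrane potential signal moved up or down beyond 5 SD of buffer control wells, in both duplicate plates, actives on both sides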;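 note: plate controls were assay buffer wells for no effect and DAMGO maximal-effect wells for full effect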
TRPC4/MOR inh 2 – second selectivity test of TRPC6 modulators against mouse TRPC4; HEK293 TRPC4/mu-opioid, membrane potential dye fluorescence; stimulated with maximal-effect DAMGO; inhibition, % at 10 µM; shares compounds with TRPC6 inh; 2,400 compounds, 55% hits;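 active = drop in membrane potential signal beyond 5 SD of the control wells in both duplicate plates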;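 note: TRPC4 counter screen for TRPC6 hits run under conditions tuned for TRPC6 not TRPC4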
TRPC6 block conf – confirmation of mouse TRPC6 inhibitors; inhibition, % at 10 µM; HEK293-TRPC6, membrane potential dye, ACh-evoked depolarization; shares compounds with TRPC6 inh; 3,300 compounds, 43% hits;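 active = fluorescence ratio falls more than 5 SD below the full-stimulation control mean, in both duplicate runs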;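 note: integrated fluorescence ratio of peak minus minimum over baseline after agonist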
TRPC6 act conf – mouse TRPC6 activator confirmation; 2,800 compounds, 11% hits; shares compounds with TRPC6 inh; HEK293-TRPC6 membrane potential dye fluorescence, FDSS; activation, % at 10 µM;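 active = ratio signal rise beyond 5 SD above unstimulated control wells' mean, seen in both duplicate runs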;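 note: plate controls were buffer EC0 wells for no effect and acetylcholine ECmax response for full effect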
Active calls of the source: *. Compounds with a hit are over-represented: about 2.3% of the library has one in this group of screens.

What do the screens show for `Cc1c2c(n3c(nc4ccccc43)c1C#N)N(CCCN(C)C)CC2`?
TRPC4 PAM: inactive; TRPC4 agonist: inactive; TRPC6 inh: -8.3*; TRPC6 activator: inactive; TRPC4 block: inactive; HEK293 MPD ctr-2: -314%*; HEK293 MPD ctr 2-2: 98%*; TRPC4 ctr mod: -56%*; TRPC4/MOR inh 2: 62%*; TRPC6 block conf: 68%*; TRPC6 act conf: inactive

Results for COCCN(C(=O)COC(=O)c1ccc(Cl)nc1)c1c(N)n(Cc2ccccc2)c(=O)[nH]c1=O ?
TRPC4 PAM: inactive; TRPC4 agonist: inactive; TRPC6 inh: inactive; TRPC6 activator: inactive; TRPC4 block: inactive

What do the screens show for `CCNCCC(=O)N1c2ccccc2Sc2ccc(C(F)(F)F)cc21`?
TRPC4 PAM: inactive; TRPC4 agonist: inactive; TRPC6 inh: -6.1*; TRPC6 activator: inactive; TRPC4 block: inactive; HEK293 MPD ctr-2: inactive; HEK293 MPD ctr 2-2: 94%*; TRPC4 ctr mod: 9.0%*; TRPC4/MOR inh 2: 42%*; TRPC6 block conf: 84%*

How did CCN(CC)CCCNc1nc(-c2ccccc2)nc2ccccc12 do in these assays?
TRPC4 PAM: inactive; TRPC4 agonist: inactive; TRPC6 inh: -8.8*; TRPC6 activator: inactive; TRPC4 block: inactive; TRPC4 sel inh 2: 40%*; TRPC4 spec: -27%*; HEK293 MPD ctr 2-1: 35%*; HEK293 MPD ctr-1: -355%*; TRPC6 block conf: 76%*; TRPC6 act conf: inactive

What do the screens show for `CCN(c1ccc(NC(=O)c2ccc(Cl)nc2)cc1)C(C)C`?
TRPC4 PAM: inactive; TRPC4 agonist: inactive; TRPC6 inh: -6.5*; TRPC6 activator: inactive; TRPC4 block: inactive; HEK293 MPD ctr-2: inactive; HEK293 MPD ctr 2-2: inactive; TRPC4 ctr mod: inactive; TRPC4/MOR inh 2: inactive; TRPC6 block conf: inactive; TRPC6 act conf: inactive

What do the screens show for `CCOc1ccc(C(=O)N(c2ccccn2)C2CCCCC2)cc1`?
TRPC4 PAM: inactive; TRPC4 agonist: inactive; TRPC6 inh: inactive; TRPC6 activator: inactive; TRPC4 block: inactive

Results for O=C(/C=C/c1ccccc1)NC(=S)NNC(=O)Cc1cccs1 ?
TRPC4 PAM: inactive; TRPC4 agonist: inactive; TRPC6 inh: inactive; TRPC6 activator: inactive; TRPC4 block: inactive

Results for COc1ccccc1-n1cc2c([N+](=O)[O-])cc([N+](=O)[O-])cc2n1 ?
TRPC4 PAM: inactive; TRPC4 agonist: inactive; TRPC6 inh: inactive; TRPC6 activator: inactive; TRPC4 block: inactive

Results for Cc1ccc(S(=O)(=O)NCc2ccccc2)cc1C(=O)N(C)Cc1ccc(F)cc1 ?
TRPC4 PAM: inactive; TRPC4 agonist: inactive; TRPC6 inh: inactive; TRPC6 activator: inactive; TRPC4 block: inactive

What do the screens show for `CN(Cc1cnccn1)Cc1nc(Cc2cccc(F)c2)no1`?
TRPC4 PAM: inactive; TRPC4 agonist: inactive; TRPC6 inh: inactive; TRPC6 activator: inactive; TRPC4 block: inactive

What do the screens show for `CN(CCNC(=O)c1cc2c(=O)n(C)c3ccccc3c2n1C)Cc1ccccc1`?
TRPC4 PAM: inactive; TRPC4 agonist: inactive; TRPC6 inh: -5.2*; TRPC6 activator: inactive; TRPC4 block: inactive; HEK293 MPD ctr-2: inactive; HEK293 MPD ctr 2-2: inactive; TRPC4 ctr mod: inactive; TRPC4/MOR inh 2: 56%*; TRPC6 block conf: inactive; TRPC6 act conf: inactive

Results for CCOC(=O)c1c(NC(=O)COC(=O)c2ccccn2)sc(C(=O)N(C)C)c1C ?
TRPC4 PAM: inactive; TRPC4 agonist: inactive; TRPC6 inh: inactive; TRPC6 activator: inactive; TRPC4 block: inactive

How did O=C(NC1CCCCC1)C(c1ccccn1)N(C(=O)Cc1cccs1)c1ccc(Cl)cc1 (stereo not given) do in these assays?
TRPC4 PAM: inactive; TRPC4 agonist: inactive; TRPC6 inh: -6.9*; TRPC6 activator: inactive; TRPC4 block: inactive; TRPC4 sel inh 2: inactive; TRPC4 spec: 22%*; HEK293 MPD ctr 2-1: inactive; HEK293 MPD ctr-1: 11%*; TRPC6 block conf: inactive

Results for CC[n+]1cccc(-c2nc3ccccc3s2)c1 ?
TRPC4 PAM: inactive; TRPC4 agonist: inactive; TRPC6 inh: -5.5*; TRPC6 activator: inactive; TRPC4 block: inactive; HEK293 MPD ctr-2: -162%*; HEK293 MPD ctr 2-2: inactive; TRPC4 ctr mod: -26%*; TRPC4/MOR inh 2: inactive; TRPC6 block conf: inactive; TRPC6 act conf: inactive

Results for CCSC1=N/C(=C\c2ccc(C(=O)O)cc2)C(=O)S1 ?
TRPC4 PAM: inactive; TRPC4 agonist: inactive; TRPC6 inh: inactive; TRPC6 activator: inactive; TRPC4 block: inactive

What do the screens show for `COc1cccc(CNC(=O)CCC2CCCN(C3CCOCC3)C2)c1` (stereo not given)?
TRPC4 PAM: inactive; TRPC4 agonist: inactive; TRPC6 inh: inactive; TRPC6 activator: inactive; TRPC4 block: inactive

Screens from PubChem BioAssay.
